Laboratory results as given in ChEMBL document CHEMBL1146686, “Phenolic thiazoles as novel orally-active neuroprotective agents” (Bioorg Med Chem Lett, 2004).

Organism: Rattus norvegicus
Assay: Compound tested to inhibit (LPO) lipid peroxidation was determined in rat brain microsomes
Format: functional
Summary of the method: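 Rat brain microsomes; lipid peroxidation induced by Fe2+. Antioxidant activity read as reduction of malondialdehyde formed from unsaturated fatty acid peroxidation.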

Row | IC50 [µM] | Compound
1 | 30 | Cc1cc(C(C)(C)C)c(O)c(C(C)(C)C)c1 [BUTYLATED HYDROXYTOLUENE]
2 | 32 | CC1=NN(c2ccccc2)C(=O)C1 [EDARAVONE]
